Assay results published in publication PMC11310375 (EJNMMI Radiopharmacy and Chemistry, 2024).
Square brackets hold non-standard residues; d marks the D form. Peptide text beside a SMILES is read from it. * marks the point of attachment. AspCH2OCO(5-Me-thien-2-yl) = Cc1ccc(C(=O)OCC(=O)[C@H](CC(=O)O)N*)s1; Phe(F5) = N[C@@H](Cc1c(F)c(F)c(F)c(F)c1F)C(=O)O; X5 = Cc1cccc(C)c1C(=O)OCC(=O)[C@@H](CC(=O)O)N*; X4 = Cc1ccc(C(=O)OCC(=O)[C@@H](CC(=O)O)N*)s1; X2 = O=C(CCOCCOCCOCCOCCn1cc(CCCF)nn1)*; d(β3hL) = CC(C)C[C@@H](N)CC(=O)O; 3Pal = N[C@@H](Cc1cccnc1)C(=O)O; d3Pal = N[C@H](Cc1cccnc1)C(=O)O; X3 = O=C(CCCc1cn(CCF)nn1)*; X1 = O=C(Cn1cc(CCCF)nn1)*; Ahx = NCCCCCC(=O)O

Experiments:
[1] = molecular target: T1, caspase-3 (Homo sapiens, UniProt P42574); experiment: Biochemical inhibition assay, kinact/Ki with AMAC substrate; settings: for kinact/KI: read-out: kinact/Ki C3
T1 sequence (P42574 29-175 limits assumed): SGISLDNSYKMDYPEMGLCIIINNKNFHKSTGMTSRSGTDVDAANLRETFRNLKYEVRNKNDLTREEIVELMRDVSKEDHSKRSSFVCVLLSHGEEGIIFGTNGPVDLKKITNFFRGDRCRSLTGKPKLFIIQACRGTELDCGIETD
T1 sequence (P42574 176-277 limits assumed): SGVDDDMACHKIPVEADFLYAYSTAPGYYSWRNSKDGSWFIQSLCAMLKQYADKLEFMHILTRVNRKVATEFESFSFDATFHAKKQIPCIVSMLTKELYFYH
Outline: (§1)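 Continuous fluorogenic inactivation assay with Ac-DEVD-AMAC at 100 μM final. Final enzyme concentrations were 1 nM caspase-3 and 5 nM caspase-7. Enzyme was added to substrate plus inhibitor, and fluorescence (ex 320/em 460) was read immediately. Progress curves were fit to F = -[v₀(1-exp(-kobst))/kobs-Fmax] to give kinact and Ki.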

[2] = molecular target: T2, caspase-6 (Homo sapiens, UniProt P55212); experiment: Biochemical inhibition assay, kinact/Ki with AMAC substrate; settings: read-out: kinact/Ki C6
T2 sequence (P55212 24-179 limits assumed): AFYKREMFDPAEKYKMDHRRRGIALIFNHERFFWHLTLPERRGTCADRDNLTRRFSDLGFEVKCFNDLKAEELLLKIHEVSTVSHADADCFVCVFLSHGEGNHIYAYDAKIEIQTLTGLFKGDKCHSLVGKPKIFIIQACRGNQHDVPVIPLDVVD
T2 sequence (P55212 194-293 limits assumed): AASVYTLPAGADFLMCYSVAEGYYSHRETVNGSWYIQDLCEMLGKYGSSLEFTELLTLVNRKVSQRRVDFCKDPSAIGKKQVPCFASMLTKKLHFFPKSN
Outline: (§2)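 Caspase-8 (25 nM), caspase-9 (100 nM) and caspase-10 (20 nM) used Ac-IETD-AMAC; caspase-9 and caspase-10 buffers also had 0.7 M sodium citrate. Caspase-6 (25 nM) used Ac-VEID-AMAC. Fluorescence (ex 320/em 460) was read immediately, and progress curves were fit for kinact and Ki.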

[3] = molecular target: T3, caspase-7 (Homo sapiens, UniProt P55210); experiment: Biochemical inhibition assay, kinact/Ki with AMAC substrate; settings: read-out: kinact/Ki C7
T3 sequence (P55210 24-198 limits assumed): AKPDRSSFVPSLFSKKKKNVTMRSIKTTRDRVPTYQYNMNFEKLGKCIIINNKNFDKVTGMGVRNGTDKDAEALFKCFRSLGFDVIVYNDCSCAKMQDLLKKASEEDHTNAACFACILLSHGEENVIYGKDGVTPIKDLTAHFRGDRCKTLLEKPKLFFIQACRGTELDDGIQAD
T3 sequence (P55210 207-303 limits assumed): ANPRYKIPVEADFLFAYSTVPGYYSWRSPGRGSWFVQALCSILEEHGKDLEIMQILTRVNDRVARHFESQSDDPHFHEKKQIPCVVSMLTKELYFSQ
Outline: as §1

[4] = molecular target: caspase-8 (Homo sapiens, UniProt Q14790); experiment: Biochemical inhibition assay, kinact/Ki with AMAC substrate; settings: read-out: kinact/Ki C8
caspase-8, sequence (Q14790 217-374 limits assumed): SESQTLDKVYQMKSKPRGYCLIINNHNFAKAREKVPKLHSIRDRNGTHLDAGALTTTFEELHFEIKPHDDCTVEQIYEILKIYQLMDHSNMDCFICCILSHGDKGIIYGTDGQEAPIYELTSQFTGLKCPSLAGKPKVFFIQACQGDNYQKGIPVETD
caspase-8, sequence (Q14790 385-479 limits assumed): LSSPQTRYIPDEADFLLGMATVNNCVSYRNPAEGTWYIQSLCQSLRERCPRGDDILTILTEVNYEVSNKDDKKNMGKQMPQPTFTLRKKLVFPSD
Outline: as §2

[5] = molecular target: T4, caspase-9 (Homo sapiens, UniProt P55211); experiment: as above; settings: read-out: kinact/Ki C9
T4 sequence (P55211 1-315 limits assumed): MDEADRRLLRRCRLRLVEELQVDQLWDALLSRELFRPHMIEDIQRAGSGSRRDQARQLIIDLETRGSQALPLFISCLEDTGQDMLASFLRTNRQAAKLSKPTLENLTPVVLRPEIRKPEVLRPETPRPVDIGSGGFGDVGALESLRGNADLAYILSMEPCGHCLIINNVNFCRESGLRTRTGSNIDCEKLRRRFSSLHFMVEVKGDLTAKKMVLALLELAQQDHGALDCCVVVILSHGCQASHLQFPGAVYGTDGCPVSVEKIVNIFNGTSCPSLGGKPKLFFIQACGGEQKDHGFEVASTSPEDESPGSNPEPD
T4 sequence (P55211 331-416 limits assumed): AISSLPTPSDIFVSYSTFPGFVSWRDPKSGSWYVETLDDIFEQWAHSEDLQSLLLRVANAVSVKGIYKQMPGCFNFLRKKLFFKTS
Outline: as §2

[6] = molecular target: T5, caspase-10 (Homo sapiens, UniProt Q92851); experiment: as above; settings: read-out: kinact/Ki C10
T5 sequence (Q92851 220-415 limits assumed): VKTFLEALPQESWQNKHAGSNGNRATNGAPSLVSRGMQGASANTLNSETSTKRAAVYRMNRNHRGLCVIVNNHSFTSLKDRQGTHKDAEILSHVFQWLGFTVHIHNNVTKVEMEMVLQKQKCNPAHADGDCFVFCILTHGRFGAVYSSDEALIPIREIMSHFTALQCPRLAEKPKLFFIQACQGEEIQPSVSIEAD
T5 sequence (Q92851 416-521 limits assumed): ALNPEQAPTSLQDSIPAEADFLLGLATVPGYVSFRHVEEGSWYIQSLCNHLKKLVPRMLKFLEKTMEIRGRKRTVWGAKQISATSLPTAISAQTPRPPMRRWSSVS
Outline: as §2

[7] = molecular target: T1, caspase-3; settings: cited from earlier work

kinact/KI [1] [M⁻¹ s⁻¹] | kinact/KI [2] [M⁻¹ s⁻¹] | kinact/KI [3] [M⁻¹ s⁻¹] | kinact/KI [4] [M⁻¹ s⁻¹] | kinact/KI [5] [M⁻¹ s⁻¹] | kinact/KI [6] [M⁻¹ s⁻¹] | inactivation rate on caspase-3 as compared to caspase-7 ([1]; ratio of kinact/Ki) [times] | Compound | efficiency in inactivation of caspase-3, less than Ac-DEVD-KE ([7]; ref Solania et al. [2019]) [times] | selectivity for caspase-3 against caspase-7 ([7]; ref Vickers et al. [2013]) [fold] | selectivity for caspase-3 against caspase-8 ([7]; ref Vickers et al. [2013]) [fold]
73500 | 200 | 200 |  |  |  |  | Cc1ccc(C(=O)OCC(=O)[C@@H](CC(=O)O)NC(=O)[C@@H](Cc2ccccc2)NC(=O)C[C@@H](CC(C)C)NC(=O)[C@@H](CC(=O)O)NC(=O)[C@@H](Cc2cccnc2)NC(=O)CCCCCNC(=O)CCCCCNC(=O)CCCc2cn(CCF)nn2)s1 [Inhibitor 1, (3R,6R,10R,13R,16R)-6-benzyl-13-(carboxymethyl)-35-(1-(2-fluoroethyl)-1H-1,2,3-triazol-4-yl)-10-isobutyl-3-(2-((5-methylthiophene-2-carbonyl)oxy)acetyl)-5,8,12,15,18,25,32-heptaoxo-16-(pyridin-3-ylmethyl)-4,7,11,14,17,24,31-heptaazapentatriacontanoic acid] ({X3-Ahx-Ahx}-[d3Pal][dD][d(β3hL)][dF]-X4) |  |  | 
206000 | 5400 | 1000 |  |  |  |  | Cc1cccc(C)c1C(=O)OCC(=O)[C@@H](CC(=O)O)NC(=O)[C@@H](Cc1ccccc1)NC(=O)C[C@@H](CC(C)C)NC(=O)[C@@H](CC(=O)O)NC(=O)[C@@H](Cc1cccnc1)NC(=O)CCCCCNC(=O)CCCCCNC(=O)CCCc1cn(CCF)nn1 [Inhibitor 3, (3R,6R,10R,13R,16R)-6-benzyl-13-(carboxymethyl)-3-(2-((2,6-dimethylbenzoyl)oxy)acetyl)-35-(1-(2-fluoroethyl)-1H-1,2,3-triazol-4-yl)-10-isobutyl-5,8,12,15,18,25,32-heptaoxo-16-(pyridin-3-ylmethyl)-4,7,11,14,17,24,31-heptaazapentatriacontanoic acid] ({X3-Ahx-Ahx}-[d3Pal][dD][d(β3hL)][dF]-X5) |  |  | 
863000 | 200 | 71400 | 7200 | 800 | 700 |  | Cc1ccc(C(=O)OCC(=O)[C@H](CC(=O)O)NC(=O)[C@H](Cc2ccccc2)NC(=O)[C@H](Cc2c(F)c(F)c(F)c(F)c2F)NC(=O)[C@H](CC(=O)O)NC(=O)[C@H](Cc2cccnc2)NC(=O)CNC(=O)[C@H](CCC(=O)O)NC(=O)CNC(=O)Cn2cc(CCCF)nn2)s1 [Inhibitor 4, (3S,6S,9S,12S,15S,21S)-6-benzyl-12-(carboxymethyl)-21-(2-(2-(4-(3-fluoropropyl)-1H-1,2,3-triazol-1-yl)acetamido)acetamido)-3-(2-((5-methylthiophene-2-carbonyl)oxy)acetyl)-5,8,11,14,17,20-hexaoxo-9-((perfluorophenyl)methyl)-15-(pyridin-3-ylmethyl)-4,7,10,13,16,19-hexaazatetracosanedioic acid] (X1-GEG[3Pal]D[Phe(F5)]F-{AspCH2OCO(5-Me-thien-2-yl)}) |  |  | 
1.25e+06 | 300 | 106000 | 13500 | 1000 | 600 |  | Cc1ccc(C(=O)OCC(=O)[C@H](CC(=O)O)NC(=O)[C@H](Cc2ccccc2)NC(=O)[C@H](Cc2c(F)c(F)c(F)c(F)c2F)NC(=O)[C@H](CC(=O)O)NC(=O)[C@H](Cc2cccnc2)NC(=O)CCOCCOCCOCCOCCn2cc(CCCF)nn2)s1 [Inhibitor 5, (17S,20S,23S,26S,29S)-26-benzyl-20-(carboxymethyl)-1-(4-(3-fluoropropyl)-1H-1,2,3-triazol-1-yl)-29-(2-((5-methylthiophene-2-carbonyl)oxy)acetyl)-15,18,21,24,27-pentaoxo-23-((perfluorophenyl)methyl)-17-(pyridin-3-ylmethyl)-3,6,9,12-tetraoxa-16,19,22,25,28-pentaazahentriacontan-31-oic acid] (X2-[3Pal]D[Phe(F5)]F-{AspCH2OCO(5-Me-thien-2-yl)}) |  |  | 
851000 | 200 | 108000 | 7700 | 900 | 900 |  | Cc1ccc(C(=O)OCC(=O)[C@H](CC(=O)O)NC(=O)[C@H](Cc2ccccc2)NC(=O)[C@H](Cc2c(F)c(F)c(F)c(F)c2F)NC(=O)[C@H](CC(=O)O)NC(=O)[C@H](Cc2cccnc2)NC(=O)CCCCCNC(=O)Cn2cc(CCCF)nn2)s1 [Inhibitor 6, (11S,14S,17S,20S,23S)-20-benzyl-14-(carboxymethyl)-1-(4-(3-fluoropropyl)-1H-1,2,3-triazol-1-yl)-23-(2-((5-methylthiophene-2-carbonyl)oxy)acetyl)-2,9,12,15,18,21-hexaoxo-17-((perfluorophenyl)methyl)-11-(pyridin-3-ylmethyl)-3,10,13,16,19,22-hexaazapentacosan-25-oic acid] ({X1-Ahx}-[3Pal]D[Phe(F5)]F-{AspCH2OCO(5-Me-thien-2-yl)}) |  |  | 
1.62e+06 | 300 | 117000 | 15200 | 700 | 1000 | 14 | Cc1ccc(C(=O)OCC(=O)[C@H](CC(=O)O)NC(=O)[C@H](Cc2ccccc2)NC(=O)[C@H](Cc2c(F)c(F)c(F)c(F)c2F)NC(=O)[C@H](CC(=O)O)NC(=O)[C@H](Cc2cccnc2)NC(=O)CNC(=O)CNC(=O)CNC(=O)Cn2cc(CCCF)nn2)s1 [Inhibitor 7, (13S,16S,19S,22S,25S)-22-benzyl-16-(carboxymethyl)-1-(4-(3-fluoropropyl)-1H-1,2,3-triazol-1-yl)-25-(2-((5-methylthiophene-2-carbonyl)oxy)acetyl)-2,5,8,11,14,17,20,23-octaoxo-19-((perfluorophenyl)methyl)-13-(pyridin-3-ylmethyl)-3,6,9,12,15,18,21,24-octaazaheptacosan-27-oic acid] (X1-GGG[3Pal]D[Phe(F5)]F-{AspCH2OCO(5-Me-thien-2-yl)}) |  |  | 
549000 |  | 61000 | 5600 | 400 | 700 |  | Cc1ccc(C(=O)OCC(=O)[C@H](CC(=O)O)NC(=O)[C@H](Cc2ccccc2)NC(=O)[C@H](Cc2c(F)c(F)c(F)c(F)c2F)NC(=O)[C@H](CC(=O)O)NC(=O)[C@H](Cc2cccnc2)NC(=O)Cn2cc(CCCF)nn2)s1 [Inhibitor 8, (4S,7S,10S,13S,16S)-13-benzyl-7-(carboxymethyl)-1-(4-(3-fluoropropyl)-1H-1,2,3-triazol-1-yl)-16-(2-((5-methylthiophene-2-carbonyl)oxy)acetyl)-2,5,8,11,14-pentaoxo-10-((perfluorophenyl)methyl)-4-(pyridin-3-ylmethyl)-3,6,9,12,15-pentaazaoctadecan-18-oic acid] (X1-[3Pal]D[Phe(F5)]F-{AspCH2OCO(5-Me-thien-2-yl)}) |  |  | 
 |  |  |  |  |  |  | Ac-3Pal-Asp-βhLeu-Phe-Asp-KE [Ac-DW3-KE] | 500 | 120 | 58
